We go through 21 compounds from ChEMBL document CHEMBL3352765, “Synthesis and evaluation of the cytotoxic activity of 1,2-furanonaphthoquinones tethered to 1,2,3-1H-triazoles in myeloid and lymphoid leukemia cell lines” (Eur J Med Chem, 2014).

Counter-ions that a name gives are not always drawn. A value given as a limit tells only on which side of the number the result lay.

Data set [1] can be described thus: Cytotoxicity against human KG1 cells after 48 hrs by Alamar blue assay. It is filed as functional, cell-based. The conditions noted are these: KG-1, 48 h. The method in brief: (§1)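 Cells were seeded and exposed to compounds for 48 h in total: K562 at 2.5 × 10⁴/well, KG1 at 5.0 × 10⁴/well. AlamarBlue was added 4 h (K562) or 6 h (KG1) before the end. Fluorescence was read at ex 560/em 590 nm. Triplicate wells at six or seven concentrations. Vehicle controls contained up to 1% DMSO and defined 100% survival. Readout was IC50.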

For data set [2], the system named is CCRF-CEM. In words: Cytotoxicity against human CCRF-CEM cells after 48 hrs by Alamar blue assay. It is filed as functional, cell-based. In short, it runs like this:
(§2)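 Cells seeded at 2.5 × 10⁴/well and exposed to compounds for 48 h in total. AlamarBlue was added before the end of the 48 h (CCRF-CEM 2 h, MOLT-4 6 h). Resorufin fluorescence was read at ex 560/em 590 nm. Triplicate wells at six or seven concentrations. Controls were cells with medium and up to 1% DMSO. IC50 is the concentration killing 50% of cells.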

Data set [3] concerns K562. In words: Cytotoxicity against human K562 cells after 48 hrs by Alamar blue assay. It is filed as functional, cell-based. The conditions noted are these: K562, 48 h. The method in brief:
as §1

The subject of data set [4] is PBMC. The experiment in a line: Cytotoxicity against normal human PBMC assessed as reduction in cell viability at 10 times anti-leukemic IC50 after 48 hrs by Alamar blue assay. It is filed as cell-based. The method in brief:
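Gradient-isolated donor PBMCs (three donors), 5 × 10⁴/well in RPMI 1640 with 10% inactivated FBS. […] Viability was measured by AlamarBlue with 24 h dye incubation and fluorescence at ex 560/em 590 nm.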

The nature of data set [5]: Induction of hemolysis in lamb blood erythrocytes at 1000 uM incubated for 10 mins by microplate reader method. As to conditions: sheep, read-out: Activity. It is filed as cell-based, Ovis aries, Erythrocyte. The method in brief:
(§3)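 Fresh lamb erythrocytes were collected by centrifugation at 1500 rpm for 15 min and washed three times in PBS with 10 mM glucose, pH 7.4. They were used at 4 × 10⁸/well in triplicate, with compounds at a final 1000 µM and retests at 200 µM. After centrifugation at 13,000 rpm for 15 min, supernatant absorbance was read at 540 nm. Results are given as % of complete hemolysis from water osmotic shock.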

In data set [6] the test system is MOLT-4. In words: Cytotoxicity against human MOLT4 cells after 48 hrs by Alamar blue assay. It is filed as functional, cell-based. The conditions noted are these: MOLT-4, 48 h. The method in brief: as §2
Data set [7] relates to PBMC. The experiment in a line: Cytotoxicity against normal human PBMC assessed as reduction in cell viability at 10 uM after 48 hrs by Alamar blue assay. It is filed as functional.
Data set [8] is described as follows: Induction of hemolysis in lamb blood erythrocytes at 200 uM incubated for 10 mins by microplate reader method. It is filed as cell-based, Ovis aries. The conditions noted are these: sheep, erythrocyte. The method in brief:
as §3

The test system of data set [9] is V79. The experiment in a line: Cytotoxicity against Chinese hamster V79 cells. It is filed as cell-based. The conditions noted are these: Cricetulus griseus.
Data set [10] is described as follows: Cytotoxicity against human lymphocytes. It is filed as cell-based. The conditions noted are these: Lymphocyte.
Data set [11] concerns PBMC. The experiment in a line: Cytotoxicity against normal human PBMC assessed as reduction in cell viability after 48 hrs by Alamar blue assay. It is filed as functional, cell-based. In short, it runs like this: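 PBMCs were isolated from healthy-donor buffy coats by density gradient centrifugation and seeded at 5.0 × 10⁴/well in RPMI 1640 with 10% inactivated FBS. Exposure was 48 h, with AlamarBlue added for the final 24 h. Fluorescence was read at ex 560/em 590 nm. Triplicate wells at six or seven concentrations. IC50 was derived against vehicle controls.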

As to `CC1(C)OC2=C(C(=O)C(=O)c3ccccc32)C1n1cc(C2(O)CCCCC2)nn1` (stereo unspecified), the IC50 in [1] came out at 4920 nM; in [2] it was 2790 nM; in [3], 1530 nM; in data set [6] it was 2580 nM. In data set [4], the Activity was > 80%. Besides, in data set [5], the hemolysis at 10 min, 1000 µM was < 5%.
Consider `CC(C)CC(C)(O)c1cn(C2C3=C(OC2(C)C)c2ccccc2C(=O)C3=O)nn1` (stereo unspecified), for which the IC50 in data set [1] came out at 1320 nM; in [2] it was 1770 nM; in data set [3] it was 1910 nM; in data set [6] it was 1470 nM. In addition, the Activity in data set [4] is > 80%. Also, in data set [5], the hemolysis at 10 min, 1000 µM is < 5%.
Consider `CC1(C)OC2=C(C(=O)C(=O)c3ccccc32)C1N=[N+]=[N-]` (stereo unspecified), for which the IC50 in data set [1] turned out to be 6060 nM; in [2], 3180 nM; in data set [3] it was 1580 nM; in data set [6], 3640 nM. In data set [4], the Activity is > 80%.
`CC1(C)OC2=C(C(=O)C(=O)c3ccccc32)C1n1cc(-c2ccccc2)nn1` (stereo unspecified): the IC50 in data set [1] amounted to 12800 nM; in data set [2], 1960 nM; in data set [3] it was 14400 nM; in [6], 750 nM. Moreover, the results for the Activity in [7] and in data set [4] were 30% and “Non-toxic”, respectively. For the same compound, the hemolysis at 10 min, 1000 µM in data set [5] was < 5%.
Regarding `CC1(C)OC2=C(C(=O)C(=O)c3ccccc32)C1n1cc(COC2CCCCO2)nn1` (stereo unspecified), the IC50 in [1] stood at 5630 nM; in data set [2], 3160 nM; in data set [3], 1840 nM; in [6], 2040 nM. The Activity in data set [4] is listed as > 80%. In addition, the hemolysis at 10 min, 1000 µM in [5] is < 5%.
Take `CC(C)(O)c1cn(C2C3=C(OC2(C)C)c2ccccc2C(=O)C3=O)nn1` (stereo unspecified): the IC50 in data set [1] was 2000 nM; in [2], 1730 nM; in data set [3] it was 2430 nM; in data set [6], 2160 nM. In addition, the Activity in [4] is recorded as > 80%. In [5], the hemolysis at 10 min, 1000 µM was < 5%.
Regarding `CC1(C)OC2=C(C(=O)C(=O)c3ccccc32)C1n1cc(CO)nn1` (stereo unspecified), the IC50 was found to be 5330 nM in [1], 1530 nM in [2], 1580 nM in data set [3] and 1350 nM in data set [6]. In addition, the Activity in data set [4] is recorded as > 80%. In addition, the hemolysis at 10 min, 1000 µM in [5] was < 5%.
For the compound `CC1(C)OC2=C(C(=O)C(=O)c3ccccc32)C1n1cc(CCl)nn1` (stereo unspecified), the IC50 was found to be 980 nM in data set [1], 670 nM in data set [2], 1380 nM in data set [3] and 480 nM in [6]. For the same compound, the Activity entry in data set [8] and in data set [4] was “Non-toxic” in each case. For the same compound, the hemolysis at 10 min, 1000 µM in data set [5] is > 5%.
For `CCCCc1cn(C2C3=C(OC2(C)C)c2ccccc2C(=O)C3=O)nn1` (stereo unspecified), the IC50 in data set [1] was 3790 nM; in data set [2], 3730 nM; in data set [3] it was 3780 nM; in data set [6], 1920 nM. Also, the Activity in data set [4] is listed as > 80%. Moreover, in data set [5], the hemolysis at 10 min, 1000 µM was < 5%.
For `COc1ccc(-c2cn(C3C4=C(OC3(C)C)c3ccccc3C(=O)C4=O)nn2)cc1` (stereo unspecified), the IC50 in data set [1] amounted to 76200 nM; in data set [2], 11700 nM; in data set [3] it was 9060 nM; in data set [6], 34500 nM. Besides, the Activity in [4] was > 80%. Moreover, the hemolysis at 10 min, 1000 µM in data set [5] was < 5%.
As to `CCCCCc1cn(C2C3=C(OC2(C)C)c2ccccc2C(=O)C3=O)nn1` (stereo unspecified), the IC50 in data set [1] was 30000 nM; in data set [2] it was 27600 nM; in data set [3] it was 2680 nM; in [6], 2280 nM. The Activity in data set [4] is listed as > 80%. Also, the hemolysis at 10 min, 1000 µM in [5] is < 5%.
Take `COc1cccc2c1C(=O)c1c(O)c3c(c(O)c1C2=O)C[C@@](O)(C(=O)CO)C[C@@H]3O[C@H]1C[C@H](N)[C@H](O)[C@H](C)O1` [DOXORUBICIN HYDROCHLORIDE]: the IC50 in data set [2] was 150 nM; in data set [6], 70 nM. In addition, the Activity in data set [4] was > 80%.
Turning to `CC1(C)CC2=C(O1)c1ccccc1C(=O)C2=O` [NOR-BETA-LAPACHONE], the IC50 in [1] was 17200 nM; in [2] it was 15200 nM; in data set [9] it was 13000 nM; in data set [3] it was 2280 nM; in data set [10], > 22000 nM; in data set [6], 13600 nM. Moreover, in [4], the Activity is > 80%.
Regarding `CCCCCCc1cn(C2C3=C(OC2(C)C)c2ccccc2C(=O)C3=O)nn1` (stereo unspecified), the results for the IC50 in data set [1], in data set [2] and in [6] were 5580 nM, 7300 nM and 2170 nM, respectively. In addition, the Activity in [4] is > 80%. The hemolysis at 10 min, 1000 µM in data set [5] is < 5%.
Take `CCC(C)(O)c1cn(C2C3=C(OC2(C)C)c2ccccc2C(=O)C3=O)nn1` (stereo unspecified): the IC50 in [1] turned out to be 5630 nM; in [2], 3570 nM; in [3], 1390 nM; in data set [6] it was 1980 nM. Moreover, in data set [4], the Activity entry is given as “Non-toxic”. Moreover, in [5], the hemolysis at 10 min, 1000 µM was < 5%.
Regarding `CC1(C)OC2=C(C(=O)C(=O)c3ccccc32)C1n1cc(CCCCl)nn1` (stereo unspecified), the IC50 is 930 nM in [1]; 340 nM in [2]; 2070 nM in data set [3]; > 10000 nM in data set [11]; 50 nM in data set [6]. Further, the Activity in [4] is recorded as > 80%. Besides, the hemolysis at 10 min, 1000 µM in data set [5] is < 5%.
For the compound `CC1(C)OC2=C(C(=O)C(=O)c3ccccc32)C1n1cc(C2=CCCCC2)nn1` (stereo unspecified), the IC50 turned out to be 8410 nM in data set [1], 12600 nM in data set [2], 1110 nM in data set [3] and 280 nM in [6]. For the same compound, the Activity in data set [4] was > 80%. Further, the hemolysis at 10 min, 1000 µM in data set [5] is < 5%.
Turning to `CC(=O)OCc1cn(C2C3=C(OC2(C)C)c2ccccc2C(=O)C3=O)nn1` (stereo unspecified), the IC50 turned out to be 9580 nM in data set [1], 310 nM in data set [2], 8350 nM in data set [3] and 160 nM in data set [6]. In addition, the Activity in data set [4] was > 80%. Moreover, the hemolysis at 10 min, 1000 µM in data set [5] is < 5%.
For `CCCCCc1ccc(-c2cn(C3C4=C(OC3(C)C)c3ccccc3C(=O)C4=O)nn2)cc1` (stereo unspecified), the IC50 worked out at 3920 nM in [1], 13800 nM in data set [2], 8030 nM in data set [3] and 2620 nM in data set [6]. Moreover, the Activity result in data set [8] is recorded as “Non-toxic”; in data set [4], > 80%. Further, in [5], the hemolysis at 10 min, 1000 µM was > 5%.
For `CC1(C)OC2=C(C(=O)C(=O)c3ccccc32)C1n1cc(C2CCCCC2)nn1` (stereo unspecified), the IC50 in data set [1] stood at 7620 nM; in [2] it was 1970 nM; in [3] it was 3800 nM; in data set [6], 2130 nM. Also, the Activity result in data set [4] is “Non-toxic”. For the same compound, in data set [5], the hemolysis at 10 min, 1000 µM is < 5%.
For the compound `CCCc1cn(C2C3=C(OC2(C)C)c2ccccc2C(=O)C3=O)nn1` (stereo unspecified), the IC50 in data set [1] was found to be 1550 nM; in [2] it was 3140 nM; in data set [3], 60900 nM; in data set [6], 1470 nM. The Activity in data set [4] is > 80%. In data set [5], the hemolysis at 10 min, 1000 µM was < 5%.
